Paper PMC3759693 (Genes & Development, 2013)

What was measured:
[1] = system: PARG-dependent PAR hydrolysis; assay: PAR at DNA damage sites after laser microirradiation; assay type: cell-based; conditions: 10 μM GLTN; Supplemental Fig. 7C
[2] = system: recruitment of NBS1 R28A mutant to DNA damage sites; assay: Laser microirradiation, relocation of NBS1 R28A-GFP in MEFs; assay type: cell-based, mouse; conditions: wild-type MEFs
Method in brief: (§1)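 U2OS cells or MEFs (wild-type or knockout) on glass-bottomed dishes expressed GFP-fused proteins or mutants. Microirradiation used an equal laser pulse energy and exposure time for every cell, with live imaging. Where used, 100 nM olaparib, 10 μM GLTN or 10 μM wortmannin was added 1 h before irradiation. GFP intensity at the laser line was quantified; normalized curves from 50 cells over three experiments were averaged, ± SD.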

G2/M checkpoint = assay: G2/M checkpoints assay, phospho-histone H3 flow cytometry; assay type: cell-based; conditions: olaparib treatment
Method in brief: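 Stable cells expressing siRNA-resistant Flag-tagged wild-type NBS1 were pretreated with or without olaparib, then given 0 or 2 Gy IR with 1 h recovery. Cells fixed in 70% ethanol and stained with rabbit anti-phospho-histone H3 (Ser10) plus FITC anti-rabbit secondary. RNase A treatment and propidium iodide staining followed. pH3-positive fraction measured by flow cytometry.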

[3] = system: early phosphorylation of 53BP1; assay: IP/Western blot of 53BP1 phosphorylation after IR; assay type: cell-based; conditions: cells pretreated with olaparib, then irradiated
Method in brief: (§2)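 U2OS cells were given 137Cs IR (10 Gy or indicated doses) and lysed at indicated times. Where used, 100 nM olaparib was added 1 h […]. Lysis on ice in NETN-100 (20 mM Tris-HCl pH 8.0, 100 mM NaCl, 1 mM EDTA, 0.5% NP-40). Soluble fractions were immunoprecipitated and western blotted with the indicated antibodies (e.g., anti-PAR, pATM, pCHK2, pSQpTQ). Triplicates.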

[4] = system: early DNA damage repair in U2OS cells; assay: Neutral comet assay; assay type: cell-based; conditions: 4 Gy IR, olaparib treatment
early activation of ATM = assay: Western blot of pATM; assay type: cell-based; conditions: after IR, cells pretreated with olaparib
Method in brief: as §2

[5] = system: recruitment of DNA Ligase4 to DNA damage sites; assay: Laser microirradiation, relocation of Ligase4; assay type: cell-based; conditions: olaparib treatment; Supplemental Fig. 10B
Method in brief: as §1

[6] = system: recruitment of XRCC1 to DNA damage sites; assay: Laser microirradiation, relocation of XRCC1; assay type: cell-based; conditions: olaparib treatment; Supplemental Fig. 10C
Method in brief: as §1

[7] = system: in vivo interaction between PAR and PNKP, APTX, Ligase4, XRCC1, NBS1; assay: Co-IP of PAR with FHA/BRCT domain-containing proteins after IR; assay type: cell-based; conditions: olaparib pretreatment
Method in brief: as §2

[8] = system: wild-type or H2AX−/− MEFs; assay: Colony formation assay after IR; assay type: cell-based, mouse; conditions: 100 nM olaparib, low dose of IR
Method in brief: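 500 wild-type or H2AX−/− MEFs seeded per well, then given graded 137Cs IR doses with or without 100 nM olaparib present in the medium throughout culture. After 7 d, cells fixed and crystal violet-stained; colonies of >50 cells counted. Triplicates, mean ± SD, Student's t-test.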

[9] = system: recruitment of PNKP to DNA damage sites; assay: Laser microirradiation, relocation of PNKP; assay type: cell-based
Method in brief: as §1

[10] = system: recruitment of NBS1 to DNA damage sites; assay: Laser microirradiation, relocation of NBS1-GFP in MEFs; assay type: cell-based, mouse; conditions: 100 nM olaparib 1 h before laser microirradiation
Method in brief: as §1

[11] = system: recruitment of NBS1 to DNA damage sites; assay: Laser microirradiation, relocation of NBS1-GFP in U2OS cells; assay type: cell-based; conditions: 10 μM wortmannin 1 h before laser microirradiation
Method in brief: as §1

[12] = target: XRCC1 (amino acids 379–400) peptide (Homo sapiens, UniProt P18887); assay: Dot blot, pull-down or ITC with XRCC1 peptide; assay type: binding; conditions: pull-down, or ITC assay, data not shown
XRCC1 (amino acids 379–400) peptide, sequence (P18887 379-400 limits assumed): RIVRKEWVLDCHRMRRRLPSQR

FHA domain of CHK2 = FHA domain of CHK2 (Homo sapiens, UniProt O96017); assay: Interaction with CHK2 FHA domain; assay type: binding; conditions: Supplemental Fig. 3
FHA domain of CHK2, sequence (O96017 113-175 limits assumed): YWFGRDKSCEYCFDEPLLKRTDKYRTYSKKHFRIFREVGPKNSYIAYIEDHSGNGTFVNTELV
Method in brief: (§3)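 Recombinant domains expressed in E. coli, or by baculovirus for NBS1 FHA+BRCT (C-terminal GST), and purified. ITC at 16°C: protein at 20∼60 μM final in 10 mM Na2HPO4 (pH 7.5), 100 mM NaCl. Syringe ligand (PAR, ADP-ribose or iso-ADP-ribose) at 150∼750 μM final in the same buffer, with PAR counted as ADP-ribose units. 0.4 μL preinjection, then 19 × 2 μL injections at 120 sec, 1000 rpm. Isotherms integrated and fitted.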

BRCT domain of MDC1 = target: T1, BRCT domain of MDC1 (Homo sapiens, UniProt Q14676); assay: Affinity of MDC1 BRCT domain with PAR; assay type: binding
T1 sequence (Q14676 1891-2089 limits assumed): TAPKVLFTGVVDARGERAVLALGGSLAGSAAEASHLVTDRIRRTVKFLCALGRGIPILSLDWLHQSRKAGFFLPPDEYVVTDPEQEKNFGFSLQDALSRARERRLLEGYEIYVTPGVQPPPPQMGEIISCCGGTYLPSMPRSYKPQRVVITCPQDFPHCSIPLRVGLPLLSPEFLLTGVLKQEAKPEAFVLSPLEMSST
Method in brief: as §3

FHA domain of RNF8 = target: T2, FHA domain of RNF8 (Homo sapiens, UniProt O76064); assay: Interaction with RNF8 FHA domain; assay type: binding; conditions: Supplemental Fig. 3
T2 sequence (O76064 38-92 limits assumed): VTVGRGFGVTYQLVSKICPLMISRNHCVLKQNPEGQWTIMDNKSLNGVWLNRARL
Method in brief: as §3

BRCT domain of BRCA1 = BRCT domain of BRCA1 (Homo sapiens, UniProt P38398); assay: Affinity of BRCA1 BRCT domain with PAR; assay type: binding
BRCT domain of BRCA1, sequence (P38398 1646-1859 limits assumed): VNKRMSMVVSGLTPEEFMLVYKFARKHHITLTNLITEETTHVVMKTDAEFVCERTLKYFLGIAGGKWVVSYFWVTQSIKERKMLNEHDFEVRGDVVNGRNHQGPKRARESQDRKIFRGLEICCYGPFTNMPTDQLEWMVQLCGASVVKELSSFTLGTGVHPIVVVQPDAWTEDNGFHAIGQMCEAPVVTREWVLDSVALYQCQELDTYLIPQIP
Method in brief: as §3

O=C(OC[C@H]1O[C@@H](OC(=O)c2cc(O)c(O)c(OC(=O)c3cc(O)c(O)c(O)c3)c2)[C@H](OC(=O)c2cc(O)c(O)c(OC(=O)c3cc(O)c(O)c(O)c3)c2)[C@@H](OC(=O)c2cc(O)c(O)c(OC(=O)c3cc(O)c(O)c(O)c3)c2)[C@@H]1OC(=O)c1cc(O)c(O)c(OC(=O)c2cc(O)c(O)c(O)c2)c1)c1cc(O)c(O)c(OC(=O)c2cc(O)c(O)c(O)c2)c1 [GLTN, gallotannin]
half-life of PAR at DNA damage sites [1]: significantly prolonged | retention of NBS1 R28A mutant at DNA damage sites ([2]; GLTN treatment): stabilized NBS1 at DNA damage sites

O=C(c1cc(Cc2n[nH]c(=O)c3ccccc23)ccc1F)N1CCN(C(=O)C2CC2)CC1 [olaparib]
arrest at the G2/M boundary after IR (G2/M checkpoint): could not be fully arrested at the G2/M boundary | early phosphorylation of 53BP1 [3]: clearly suppressed | DNA damage repair (comet assay tail moment) [4]: significantly impaired | early activation of ATM (early activation of ATM): impaired | early recruitment of DNA Ligase4 to DNA damage sites [5]: impaired the early recruitment | fast recruitment of XRCC1 to DNA damage sites [6]: abolished fast recruitment | in vivo interaction of FHA/BRCT domain-containing proteins with PAR [7]: no longer interacted with PAR in vivo | sensitivity to IR-induced DNA damage (colony formation) ([8]; H2AX−/− MEFs): hypersensitive | sensitivity to IR-induced DNA damage (colony formation) ([8]; wild-type MEFs): could still be resistant | early recruitment of PNKP to DNA damage sites ([9]; olaparib treatment, Supplemental Fig. 9A): impaired the early recruitment | recruitment of NBS1 to DNA damage sites ([10]; H2AX−/− cells): abolished both the fast recruitment and slow accumulation of NBS1 | relocation of NBS1 to DNA damage sites ([10]; MDC1−/− cells): abolished the relocation of NBS1 | recruitment of NBS1 to DNA damage sites ([10]; wild-type MEFs): abolished the early recruitment of NBS1 | recruitment of NBS1 R28A mutant to DNA damage sites ([2]; olaparib treatment): abolished the recruitment of NBS1

COC[C@H]1OC(=O)c2coc3c2[C@@]1(C)C1=C(C3=O)[C@@H]2CCC(=O)[C@@]2(C)C[C@H]1OC(C)=O [wortmannin]
recruitment of NBS1 to DNA damage sites [11]: could still be recruited | retention of PNKP at DNA damage sites ([9]; wortmannin treatment, Supplemental Fig. 9D): significantly impaired

poly(ADP-ribose) [PAR]
binding between the peptide and PAR [12]: did not detect any binding | interaction with the FHA domain (FHA domain of CHK2): failed to interact | affinity with PAR (BRCT domain of MDC1): do not have the affinity | interaction with the FHA domain (FHA domain of RNF8): failed to interact | affinity with PAR (BRCT domain of BRCA1): do not have the affinity
